Laboratory results: ChEMBL document CHEMBL5038571, “Design and Synthesis of EZH2-Based PROTACs to Degrade the PRC2 Complex for Targeting the Noncatalytic Activity of EZH2” (J Med Chem, 2021)
Activity calls are given as the source filed them. The calls are words filed in the database; no cut-off is given here.

Experiments:
[1] = biological target: T1, Protein cereblon/Histone-lysine N-methyltransferase EZH2 (Homo sapiens) (UniProt Q15910+Q96SW2); test: PROTAC activity at CRBN E3 ligase/EZH2 in PRC2 complex in human A2780 cells assessed as induction of SUZ12 degradation by measuring reduction in SUZ12 protein level at 1 uM incubated for 48 hrs by Western blot analysis; format: cell-based
Procedure, shortened: (§1)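 Cancer cell lines exposed to 1 μM compound for 48 h. Lysates immunoblotted (SDS-PAGE, nitrocellulose, 5% milk block, primary antibody overnight at 4 °C) for EZH2, SUZ12, EED, RbAp48 and H3K27me3. Bands quantified by densitometry and normalized to GAPDH.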

[2] = system: WSUDLCL2; test: Upregulation of TNFRSF21 mRNA expression in human WSUDLCL2 cells at 1 uM incubated for 48 hrs by qRT-PCR analysis; format: functional, cell-based
Procedure, shortened: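 WSU-DLCL-2 or Pfeiffer cells treated 48 h. Trizol RNA extraction, reverse transcription, SYBR qPCR (95 °C 30 s; 40 cycles of 95 °C 6 s, 60 °C 20 s). mRNA normalized to DMSO-treated cells; mean ± SD of three independent experiments, t-test.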

[3] = biological target: T1, Protein cereblon/Histone-lysine N-methyltransferase EZH2 (Homo sapiens); test: PROTAC activity at CRBN E3 ligase/EZH2 in PRC2 complex in human WSUDLCL2 cells assessed as induction of SUZ12 degradation by measuring reduction in SUZ12 protein level at 1 uM measured after 48 to 72 hrs by Western blot analysis; format: cell-based; settings: time 48-72 hrs
[4] = biological target: T1, Protein cereblon/Histone-lysine N-methyltransferase EZH2 (Homo sapiens); test: PROTAC activity at CRBN E3 ligase/EZH2 in PRC2 complex in human DU-145 cells assessed as reduction in H3K27me3 level at 1 uM incubated for 48 hrs by Western blot analysis; format: cell-based; procedure, shortened: as §1
[5] = system: MDA-MB-468; test: Downregulation of […] mRNA expression in human MDA-MB-468 cells at 10 uM incubated for 48 hrs by qRT-PCR analysis; format: functional, cell-based
Procedure, shortened: (§2)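 Cells treated 48 h. Total RNA extracted with Trizol, reverse-transcribed, and SYBR RT-qPCR run: 95 °C 30 s, then 40 cycles of 95 °C 6 s and 60 °C 20 s. mRNA normalized to the DMSO-treated group. Mean SD of three independent experiments, t-test versus DMSO.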

[6] = system: A549; test: Downregulation of ARL6IP mRNA expression in human A549 cells at 10 uM incubated for 48 hrs by qRT-PCR analysis; format: functional, cell-based; procedure, shortened: as §2
[7] = biological target: T1, Protein cereblon/Histone-lysine N-methyltransferase EZH2 (Homo sapiens); test: PROTAC activity at CRBN E3 ligase/EZH2 in PRC2 complex in human LNCaP cells assessed as induction of RbAp48 degradation by measuring reduction in RbAp48 protein level at 1 uM incubated for 48 hrs by Western blot analysis; format: cell-based; procedure, shortened: as §1
[8] = biological target: T1, Protein cereblon/Histone-lysine N-methyltransferase EZH2 (Homo sapiens); test: PROTAC activity at CRBN E3 ligase/EZH2 in PRC2 complex in human WSUDLCL2 cells assessed as induction of EZH2 degradation at 10 uM incubated for 48 hrs by Western blot analysis; format: cell-based
[9] = biological target: T1, Protein cereblon/Histone-lysine N-methyltransferase EZH2 (Homo sapiens); test: PROTAC activity at CRBN E3 ligase/EZH2 in PRC2 complex in human WSUDLCL2 cells assessed as induction of EED degradation at 10 uM incubated for 48 hrs by Western blot analysis; format: cell-based
[10] = biological target: T1, Protein cereblon/Histone-lysine N-methyltransferase EZH2 (Homo sapiens); test: PROTAC activity at CRBN E3 ligase/EZH2 in PRC2 complex in human WSUDLCL2 cells assessed as downregulation of EED expression at 1 uM pretreated with MG-132 for 4 hrs followed by compound addition and measured after 48 hrs by Western blot analysis; format: cell-based
Procedure, shortened: (§3)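 WSU-DLCL-2 cells pretreated 4 h with the named inhibitor, then compound added and incubated a further 48 h. EZH2, SUZ12, EED and RbAp48 measured by western blot (nitrocellulose transfer, skim-milk block, primary antibody overnight at 4 °C, chemiluminescent detection).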

[11] = biological target: T1, Protein cereblon/Histone-lysine N-methyltransferase EZH2 (Homo sapiens); test: PROTAC activity at CRBN E3 ligase/EZH2 in PRC2 complex in human SU-DHL-6 cells assessed as induction of SUZ12 degradation by measuring reduction in SUZ12 protein level at 1 uM incubated for 48 hrs by Western blot analysis; format: cell-based
Procedure, shortened: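 Cells cultured in DMEM or RPMI 1640 with 10% FBS and 1% penicillin-streptomycin, 37 °C, 5% CO2; exposed to 1 μM compound for 48 h. Lysates run on SDS-PAGE and transferred to nitrocellulose. Blocked 2 h in 5% skim milk, primary antibody overnight at 4 °C, then secondary antibody. Chemiluminescent detection of PRC2 subunits and H3K27me3.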

[12] = system: NCI-H1299; test: Downregulation of ARL6IP mRNA expression in human NCI-H1299 cells at 10 uM incubated for 48 hrs by qRT-PCR analysis; format: functional, cell-based; procedure, shortened: as §2
[13] = system: NCI-H1299; test: Downregulation of CENPK mRNA expression in human NCI-H1299 cells at 10 uM incubated for 48 hrs by qRT-PCR analysis; format: functional, cell-based; procedure, shortened: as §2
[14] = biological target: T1, Protein cereblon/Histone-lysine N-methyltransferase EZH2 (Homo sapiens); test: PROTAC activity at CRBN E3 ligase/EZH2 in PRC2 complex in human WSUDLCL2 cells assessed as downregulation of SUZ12 expression at 1 uM pretreated with EED226 for 4 hrs followed by compound addition and measured after 48 hrs by Western blot analysis; format: cell-based; procedure, shortened: as §3
[15] = biological target: T1, Protein cereblon/Histone-lysine N-methyltransferase EZH2 (Homo sapiens); test: PROTAC activity at CRBN E3 ligase/EZH2 in PRC2 complex in human WSUDLCL2 cells assessed as downregulation of SUZ12 expression at 1 uM pretreated with MG-132 for 4 hrs followed by compound addition and measured after 48 hrs by Western blot analysis; format: cell-based; procedure, shortened: as §3
[16] = biological target: T1, Protein cereblon/Histone-lysine N-methyltransferase EZH2 (Homo sapiens); test: PROTAC activity at CRBN E3 ligase/EZH2 in PRC2 complex in human DU-145 cells assessed as induction of EED degradation by measuring reduction in EED protein level at 1 uM incubated for 48 hrs by Western blot analysis; format: cell-based; procedure, shortened: as §1
[17] = biological target: T1, Protein cereblon/Histone-lysine N-methyltransferase EZH2 (Homo sapiens); test: PROTAC activity at CRBN E3 ligase/EZH2 in PRC2 complex in human WSUDLCL2 cells assessed as induction of EZH2 degradation by measuring reduction in EZH2 protein level at 1 uM measured up to 2 hrs by Western blot analysis; format: cell-based; settings: time hrs <=2
[18] = system: WSUDLCL2; test: Effect on Histone H3 methylation in human WSUDLCL2 cells assessed as reduction in H3K4me3 levels at upto 10 uM incubated for 48 hrs by Western blot analysis; format: functional, cell-based; settings: dose microM <=10, time 48.0 hrs
Procedure, shortened: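 Lysates run on SDS-PAGE and transferred to nitrocellulose. Membranes blocked with 5% skim milk for 2 h, primary antibody applied overnight at 4 °C, then secondary antibody and chemiluminescent detection of histone H3 methylation marks.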

[19] = biological target: T1, Protein cereblon/Histone-lysine N-methyltransferase EZH2 (Homo sapiens); test: PROTAC activity at CRBN E3 ligase/EZH2 in PRC2 complex in human WSUDLCL2 cells assessed as induction of EED degradation incubated for 48 hrs by Western blot analysis; format: cell-based; settings: dose 1-10 µM
[20] = system: A549; test: Downregulation of TACC3 mRNA expression in human A549 cells at 10 uM incubated for 48 hrs by qRT-PCR analysis; format: functional, cell-based; procedure, shortened: as §2
[21] = system: A549; test: Upregulation of CDKN2A mRNA expression in human A549 cells at 5 uM incubated for 48 hrs by qRT-PCR analysis; format: functional, cell-based
Procedure, shortened: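 A549 cells treated 48 h. Trizol RNA extraction, reverse transcription, SYBR qPCR (95 °C 30 s; 40 cycles of 95 °C 6 s, 60 °C 20 s). mRNA normalized to DMSO-treated cells; mean ± SD of three independent experiments.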

T1 sequence (Q15910 whole entry, looked up): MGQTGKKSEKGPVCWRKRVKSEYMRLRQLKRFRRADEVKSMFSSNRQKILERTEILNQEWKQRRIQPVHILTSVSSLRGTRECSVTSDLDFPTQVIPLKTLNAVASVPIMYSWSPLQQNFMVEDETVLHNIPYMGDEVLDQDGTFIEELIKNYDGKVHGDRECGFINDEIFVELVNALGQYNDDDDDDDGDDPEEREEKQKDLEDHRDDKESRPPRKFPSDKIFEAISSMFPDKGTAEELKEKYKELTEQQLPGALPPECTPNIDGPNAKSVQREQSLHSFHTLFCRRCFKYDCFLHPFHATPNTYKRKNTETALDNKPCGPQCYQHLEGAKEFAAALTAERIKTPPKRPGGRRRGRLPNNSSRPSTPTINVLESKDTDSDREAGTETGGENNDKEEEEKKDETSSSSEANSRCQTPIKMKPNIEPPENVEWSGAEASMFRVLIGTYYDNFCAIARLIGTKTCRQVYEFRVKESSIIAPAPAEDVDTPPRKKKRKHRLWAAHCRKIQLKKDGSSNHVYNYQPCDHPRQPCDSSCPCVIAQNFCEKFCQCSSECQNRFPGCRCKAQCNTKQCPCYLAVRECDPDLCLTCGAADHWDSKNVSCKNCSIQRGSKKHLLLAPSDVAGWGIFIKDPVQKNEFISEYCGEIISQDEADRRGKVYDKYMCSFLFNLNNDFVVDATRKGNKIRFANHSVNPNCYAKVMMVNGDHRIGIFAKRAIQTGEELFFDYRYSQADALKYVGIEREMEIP
T1 sequence (Q96SW2 whole entry, looked up): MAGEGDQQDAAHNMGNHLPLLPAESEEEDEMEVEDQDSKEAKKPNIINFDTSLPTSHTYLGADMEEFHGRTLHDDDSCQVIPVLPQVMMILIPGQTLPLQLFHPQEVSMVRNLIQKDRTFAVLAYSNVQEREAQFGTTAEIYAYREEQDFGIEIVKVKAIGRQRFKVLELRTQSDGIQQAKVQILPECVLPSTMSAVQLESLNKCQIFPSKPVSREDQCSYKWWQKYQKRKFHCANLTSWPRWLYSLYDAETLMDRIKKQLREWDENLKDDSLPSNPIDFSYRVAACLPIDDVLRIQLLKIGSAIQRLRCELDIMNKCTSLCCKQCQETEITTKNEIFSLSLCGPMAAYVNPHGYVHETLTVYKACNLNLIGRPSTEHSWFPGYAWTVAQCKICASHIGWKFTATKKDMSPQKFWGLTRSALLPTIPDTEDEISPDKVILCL

Activity [1]: Active
Activity [3]: Active
Activity [4]: Active
Activity [7]: Active
Activity [8]: inactive
Activity [9]: inactive
Activity [10]: inactive
Activity [11]: Active
Activity [14]: Active
Activity [15]: inactive
Activity [16]: Active
Activity [17]: Active
Activity [19]: Dose-Dependent Effect
Compound: CCN(c1cc(-c2ccc(CN3CCN(CCCCCCCOc4cccc5c4C(=O)N(C4CCC(=O)NC4=O)C5=O)CC3)cc2)cc(C(=O)NCc2c(C)cc(C)[nH]c2=O)c1C)C1CCOCC1 (stereo unspecified)
Activity [2]: Active
Activity [5]: Active
Activity [6]: Active
Activity [12]: Active
Activity [13]: Active
Activity [18]: inactive
Activity [20]: Active
Activity [21]: Active
